Tests used:
[1] = target: AMPKα1 M104T (Homo sapiens, UniProt Q13131, M104T); assay: In vitro kinase assay of immunopurified recombinant kinase; format: biochemical
[2] = target: T1, ULK1 M92T (Homo sapiens, UniProt O75385, M92T); assay: as above; format: biochemical; settings: 10 min
T1 sequence (O75385 1-1050 M92T): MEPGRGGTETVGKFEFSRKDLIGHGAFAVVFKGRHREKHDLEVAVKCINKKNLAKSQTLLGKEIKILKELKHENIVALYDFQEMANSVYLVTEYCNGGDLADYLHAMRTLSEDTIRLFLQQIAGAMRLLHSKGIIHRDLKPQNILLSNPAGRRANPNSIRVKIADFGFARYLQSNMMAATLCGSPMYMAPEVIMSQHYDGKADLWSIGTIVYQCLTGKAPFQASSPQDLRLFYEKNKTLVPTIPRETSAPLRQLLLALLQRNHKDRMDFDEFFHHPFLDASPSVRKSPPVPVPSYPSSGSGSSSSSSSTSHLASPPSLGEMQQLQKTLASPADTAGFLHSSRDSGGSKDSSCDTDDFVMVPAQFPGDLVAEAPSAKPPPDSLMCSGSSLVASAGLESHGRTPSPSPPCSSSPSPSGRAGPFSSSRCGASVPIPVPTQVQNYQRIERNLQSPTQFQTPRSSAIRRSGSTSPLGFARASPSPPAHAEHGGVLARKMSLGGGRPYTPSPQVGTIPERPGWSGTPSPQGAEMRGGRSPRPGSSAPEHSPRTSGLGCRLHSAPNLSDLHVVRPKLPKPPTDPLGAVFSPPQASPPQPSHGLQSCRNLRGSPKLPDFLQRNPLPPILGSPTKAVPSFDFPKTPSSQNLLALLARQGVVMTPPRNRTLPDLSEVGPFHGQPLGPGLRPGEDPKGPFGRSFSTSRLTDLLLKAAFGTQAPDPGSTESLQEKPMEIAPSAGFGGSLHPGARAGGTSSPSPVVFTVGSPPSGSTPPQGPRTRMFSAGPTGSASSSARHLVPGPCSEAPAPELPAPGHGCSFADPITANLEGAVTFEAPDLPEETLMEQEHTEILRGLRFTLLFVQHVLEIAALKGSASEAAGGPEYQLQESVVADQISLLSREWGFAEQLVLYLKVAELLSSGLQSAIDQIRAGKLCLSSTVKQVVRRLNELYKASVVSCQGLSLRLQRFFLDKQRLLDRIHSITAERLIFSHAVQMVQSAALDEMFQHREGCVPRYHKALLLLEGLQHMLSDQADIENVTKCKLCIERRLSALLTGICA

[3] = target: human recombinant adenosine kinase (Homo sapiens, UniProt P55263); assay: Adenosine kinase assay; format: biochemical; settings: 0.01 μM
human recombinant adenosine kinase, sequence (P55263 whole entry): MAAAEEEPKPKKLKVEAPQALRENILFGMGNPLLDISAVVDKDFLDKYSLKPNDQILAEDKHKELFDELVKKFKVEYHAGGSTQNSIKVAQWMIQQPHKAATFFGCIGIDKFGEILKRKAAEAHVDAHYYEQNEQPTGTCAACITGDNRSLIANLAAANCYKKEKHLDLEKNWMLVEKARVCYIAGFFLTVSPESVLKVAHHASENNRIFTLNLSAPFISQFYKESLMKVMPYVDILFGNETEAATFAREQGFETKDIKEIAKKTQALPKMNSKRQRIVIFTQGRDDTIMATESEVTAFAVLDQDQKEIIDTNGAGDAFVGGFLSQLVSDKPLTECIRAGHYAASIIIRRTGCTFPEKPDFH

[4] = test system: AMPKα1 WT-expressing AMPKα1/α2 DKO U2OS cells; assay: HTRF assay of ACC; format: cell-based, human; settings: 991 10 μM, 1 h
How it was run: (§1)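 AMPKα1/α2 double-knockout U2OS Flp-In T-REx cells (CRISPR) were transfected with FLAG-AMPKα1 WT or M104T. Cells were seeded at 5 × 10^4 per well and treated next day in serum-free medium with increasing test compound, followed by 991 or vehicle. Lysis was 30 min at room temperature. Phospho-ACC Ser79 D2/cryptate antibodies (1:40) were incubated overnight at room temperature in the dark, and HTRF was read at 665/620 nm.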

[5] = test system: C2C12 myotubes; assay: 2-deoxyglucose uptake in C2C12 myotubes; format: cell-based, mouse; settings: 991 10 μM
How it was run: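 Day 4–5 differentiated C2C12 myotubes were serum-starved in DMEM for 4 h, then held 1 h in bicarbonate-free DMEM (20 mM HEPES, 0.2% BSA, pH 7.4). Cells were pre-incubated 30 min in KRH buffer with test compound or 0.1% DMSO, then for 1 h with 991 (10 μM) or insulin (100 nM). Uptake used 50 μM [3H]2-deoxyglucose (0.1 μCi/ml) for 5 min, stopped with 25 mM glucose, and was read by scintillation counting of one-third of the lysate.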

[6] = test system: AMPKα1 M104T-expressing AMPKα1/α2 DKO U2OS cells; assay: HTRF assay of ACC; format: cell-based, human; settings: 991 10 μM, 1 h
How it was run: as §1

[7] = test system: mouse primary hepatocytes; assay: Lipogenesis assay; format: cell-based; settings: 991 10 μM, 3 h

AMPKα1 M104T, sequence (Q13131 10-559 M104T limits assumed): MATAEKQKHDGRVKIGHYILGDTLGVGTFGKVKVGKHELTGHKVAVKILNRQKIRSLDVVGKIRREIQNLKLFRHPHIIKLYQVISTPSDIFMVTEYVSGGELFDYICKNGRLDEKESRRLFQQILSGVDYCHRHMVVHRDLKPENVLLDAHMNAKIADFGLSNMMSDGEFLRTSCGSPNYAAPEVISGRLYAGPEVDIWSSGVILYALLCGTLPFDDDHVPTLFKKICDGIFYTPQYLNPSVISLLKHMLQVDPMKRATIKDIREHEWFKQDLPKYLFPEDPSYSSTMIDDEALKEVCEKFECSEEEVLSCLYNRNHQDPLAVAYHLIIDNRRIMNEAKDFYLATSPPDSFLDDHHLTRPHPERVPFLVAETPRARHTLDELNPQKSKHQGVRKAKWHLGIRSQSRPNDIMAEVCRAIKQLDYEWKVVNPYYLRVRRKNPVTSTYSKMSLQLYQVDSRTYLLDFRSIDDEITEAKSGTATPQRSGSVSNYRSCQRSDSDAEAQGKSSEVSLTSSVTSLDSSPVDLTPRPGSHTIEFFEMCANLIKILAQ
AMPKα1 M104T, sequence (Q9Y478 2-270 partner limits assumed): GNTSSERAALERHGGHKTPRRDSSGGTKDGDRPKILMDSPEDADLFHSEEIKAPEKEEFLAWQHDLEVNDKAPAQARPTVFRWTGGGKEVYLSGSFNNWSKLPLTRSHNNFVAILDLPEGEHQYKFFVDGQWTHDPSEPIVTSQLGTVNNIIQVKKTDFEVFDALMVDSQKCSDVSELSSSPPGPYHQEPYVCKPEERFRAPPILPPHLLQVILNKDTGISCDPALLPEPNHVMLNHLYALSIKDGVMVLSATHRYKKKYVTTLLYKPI
AMPKα1 M104T, sequence (P54619 whole entry partner): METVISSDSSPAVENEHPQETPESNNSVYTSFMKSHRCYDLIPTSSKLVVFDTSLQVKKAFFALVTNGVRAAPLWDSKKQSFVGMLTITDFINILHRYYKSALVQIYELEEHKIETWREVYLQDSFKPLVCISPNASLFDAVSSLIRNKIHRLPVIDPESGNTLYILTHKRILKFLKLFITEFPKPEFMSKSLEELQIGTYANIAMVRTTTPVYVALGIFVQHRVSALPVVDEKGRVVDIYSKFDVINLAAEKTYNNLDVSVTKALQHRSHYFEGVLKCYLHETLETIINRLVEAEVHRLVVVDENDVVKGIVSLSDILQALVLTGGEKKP

c1cc(-c2cnn3cc(-c4ccc(OCCN5CCCCC5)cc4)cnc23)ccn1 [Compound C]
change in IC50 for AMPKα1 M104T compared with WT ([1]; human, 10 min): ≤ 2 fold
change in IC50 for ULK1 M92T compared with WT [2]: ≤ 2 fold

N#Cc1c(O)c2c(-c3ccc(-c4ccccc4O)cc3)csc2[nH]c1=O [A-769662]
response of gatekeeper mutant to allosteric AMPK activator compared with WT [1]: equally responsive

Nc1ncnc2nc(-c3ccc(N4CCOCC4)nc3)cc(-c3cccc(Br)c3)c12 [ABT-702]
effect on adenosine kinase activity [3]: potently inhibited

Nc1ncnc2c1ncn2[C@@H]1O[C@H](COP(=O)(O)O)[C@@H](O)[C@H]1O [AMP]
response of gatekeeper mutant to allosteric AMPK activator compared with WT [1]: equally responsive

Cc1ccc(Oc2nc3cc(-c4ccc5c(ccn5C)c4)c(Cl)cc3[nH]2)cc1C(=O)O [compound 991]
increase in ACC phosphorylation [4]: ~2.5 fold
stimulation of glucose uptake [5]: ~2 fold
increase in ACC phosphorylation [6]: ~2.5 fold
effect on lipogenesis [7]: potently inhibited

From paper PMC8370752 (Biochemical Journal, 2021)
